Experiment [1] has as its system HCT-116. Description: Growth inhibition of human HCT116 cells after 72 hrs by MTS assay. The class given is functional, cell-based. The following applies: HCT-116, 72 h. Put shortly:
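HCT116 grown in McCoy's 5A, 10% FBS, 37 °C, 5% CO2; 5000 cells/well; compound in DMSO added 24 h after plating, 72 h exposure. Viability by MTS/PMS reduction to formazan, absorbance 490 nm. IC50 with 95% CI by curve fit; at least three independent experiments.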

For experiment [2], the system named is HepG2. Description: Growth inhibition of human HepG2 cells after 72 hrs by MTS assay. It counts as functional, cell-based. The following applies: HepG2, 72 h. A digest of the protocol: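 HepG2 grown in DMEM with 10% FBS and 1% nonessential amino acids; 5000 cells/well; medium replaced with DMSO-dissolved compound 24 h post-seeding, 72 h exposure. MTS formazan absorbance read at 490 nm. IC50 derived with 95% CI; at least three independent experiments.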

Experiment [3] has as its system HCT-116. Nature of the experiment: Cell cycle arrest in human HCT116 cells assessed as accumulation at G1 phase at antiproliferative IC50 after 24 hrs by propidium iodide staining based flow cytometry (reference value: 31%). The class given is functional.
For experiment [4], the system named is HCT-116. Description: Cell cycle arrest in human HCT116 cells assessed as accumulation at S phase at antiproliferative IC50 after 24 hrs by propidium iodide staining based flow cytometry (reference value: 38.8%). The class given is functional.
In experiment [5] the test system is HCT-116. Description: Cell cycle arrest in human HCT116 cells assessed as accumulation at G2/M phase at antiproliferative IC50 after 24 hrs by propidium iodide staining based flow cytometry (reference value: 30.2%). The class given is functional.
For experiment [6], the system named is HCT-116. Description: Cell cycle arrest in human HCT116 cells assessed as accumulation at G1 phase at 2 times antiproliferative IC50 after 24 hrs by propidium iodide staining based flow cytometry (reference value: 31%). It counts as functional.
Experiment [7] has as its system HCT-116. Description: Cell cycle arrest in human HCT116 cells assessed as accumulation at S phase at 2 times antiproliferative IC50 after 24 hrs by propidium iodide staining based flow cytometry (reference value: 38.8%). The class given is functional.
Experiment [8] concerns HCT-116. Nature of the experiment: Cell cycle arrest in human HCT116 cells assessed as accumulation at G2/M phase at 2 times antiproliferative IC50 after 24 hrs by propidium iodide staining based flow cytometry (reference value: 30.2%). It counts as functional.
The subject of experiment [9] is HCT-116. Nature of the experiment: Cytotoxicity against human HCT116 cells assessed as cell death at antiproliferative IC50 after 72 hrs by LDH release assay relative to control. The class given is functional. A digest of the protocol: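 HCT116 cells grown in McCoy's 5A with 10% FBS at 37 °C, 5% CO2, and treated 24 h after plating for 72 h with compound or DMSO vehicle. Supernatants were spun at 250g for 2 min, and attached cells were lysed. LDH reagent was added for 15 min at room temperature in the dark, and absorbance was read at 490/620 nm. Release = supernatant/(supernatant + lysate) LDH, fold over DMSO; mean ± SEM, ≥3 experiments.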

Experiment [10] deals with HCT-116. Nature of the experiment: Induction of apoptosis in human HCT116 cells assessed as apoptotic nuclei at antiproliferative IC50 after 24 hrs by Hoechst 33258 staining based fluorescence microscopic method (reference value: <2%). It counts as functional. Put shortly: (§1)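 HCT116 seeded 150 000 cells per 35 mm dish; treated 24 h, fixed in 4% paraformaldehyde in PBS pH 7.4, 10 min 25 °C, stained Hoechst 33258 5 μg/mL, 5 min. Fluorescence microscopy; condensed or fragmented chromatin scored apoptotic; three random fields of about 100 nuclei per sample; percent apoptotic nuclei, mean ± SEM, ≥3 experiments.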

Experiment [11] concerns HCT-116. Nature of the experiment: Induction of apoptosis in human HCT116 cells assessed as apoptotic nuclei at 2 times antiproliferative IC50 after 24 hrs by Hoechst 33258 staining based fluorescence microscopic method (reference value: <2%). It counts as functional. A digest of the protocol: as §1
Experiment [12] deals with HCT-116. Description: Induction of apoptosis in human HCT116 cells assessed as caspase-3/7 activation at antiproliferative IC50 after 24 hrs by Caspase-Glo assay relative to DMSO control. It counts as functional. Put shortly: (§2)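 HCT116 at 5000 cells/well exposed 24 h. Caspase-Glo 3/7 reagent (DEVD-aminoluciferin substrate) 75 μL/well, 30 min room temperature for lysis and signal build-up; luminescence read. Activity expressed as fold of the reference treatment (DMSO vehicle or 5-FU); mean ± SEM, at least three experiments.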

Experiment [13] deals with HCT-116. Nature of the experiment: Induction of apoptosis in human HCT116 cells assessed as caspase-3/7 activation at antiproliferative IC50 after 24 hrs by Caspase-Glo assay relative to 5-fluorouracil. The class given is functional. Put shortly:
as §2

`CC[C@@H]1CN(C)[C@H]2Cc3c([nH]c4ccccc34)[C@H](c3c(OC)ccc4c5c([nH]c34)C3(C(=O)OC)C[C@@H]4C[C@H](CC)[C@@H]3N(CC5)C4)C[C@@H]1C2C(=O)OC` (stereo partly drawn): the IC50 in experiment [1] and in experiment [2] was over 10 µM each time.
Take `CC[C@H]1CN(C)[C@H]2Cc3c([nH]c4ccccc34)[C@H](c3c(OC)ccc4c5c([nH]c34)C3(C(=O)OC)C[C@@H]4C[C@H]([C@H](C)O)[C@@H]3N(CC5)C4)C[C@@H]1C2C(=O)OC` (stereo partly drawn): the half-maximal inhibitory concentration (IC50) in experiment [1] was 8.4 µM; in [2], over 10 µM. Further, the Activity in experiment [3] is on record as 42.3 - 49%; in experiment [4], 39.3%; in experiment [5], 18.5%; in experiment [6], 55 - 65%; in [7] it was 19.3%; in experiment [8], 15.7%. The results for the Activity in experiment [10] and in [11] were 11% and 13%, respectively. Moreover, the “fold change (FC)” value is 2.5 - 2.8 in [9], 1.6 - 5.2 in [12] and 1.5 - 3.7 in [13].
As for `O=c1[nH]cc(F)c(=O)[nH]1` [FLUOROURACIL], the figures for the IC50 in experiment [1] and in experiment [2] were 2.5 µM and over 10 µM, respectively. Besides, the Activity is listed as 21.3% in [3]; 78.7% in [4]; 0% in experiment [5]; 39.8% in experiment [6]; 55.7% in experiment [7]; 4.48% in experiment [8]. Also, in experiment [9], the “fold change (FC)” value is reported as 2.2 - 2.5.
On to `CC[C@H]1CN(C)[C@H]2Cc3c([nH]c4ccccc34)[C@H](c3cc4c5c([nH]c4cc3OC)C3(C(=O)OC)CC4C[C@H](CC)[C@@H]3N(CC5)C4=O)C[C@@H]1C2C(=O)OC` (stereo partly drawn), for which the half-maximal inhibitory concentration (IC50) in [1] is 8.8 µM; in experiment [2], over 10 µM. The Activity in experiment [3] is 34.4%; in [4], 39.4%; in experiment [5] it was 26.2 - 32%; in experiment [6], 32%; in experiment [7], 17.5%; in experiment [8] it was 44 - 50.5%. Also, the Activity in experiment [10] stood at 16%; in experiment [11] it was 37%. Also, the “fold change (FC)” value in experiment [9] is 2.5 - 2.8; in experiment [12], 1.6 - 5.2; in experiment [13], 1.5 - 3.7.
Consider `CC[C@H]1CN(C)[C@H]2Cc3c([nH]c4ccccc34)[C@H](c3c(OC)ccc4c5c([nH]c34)C3(C(=O)OC)CC4C[C@H](CC)[C@@H]3N(CC5)C4=O)C[C@@H]1C2C(=O)OC` (stereo partly drawn), for which the IC50 in experiment [1] and in experiment [2] was over 10 µM each time. In addition, the Activity was 41.7 - 46% in [3]; 36.5% in experiment [4]; 21.8% in experiment [5]; 62 - 67.2% in experiment [6]; 15.9% in experiment [7]; 16.9% in experiment [8]. In addition, the figures for the Activity in experiment [10] and in [11] were 16% and 25%, respectively. Also, the “fold change (FC)” value in experiment [9] was 2.5 - 2.8; in [12], 1.6 - 5.2; in experiment [13], 1.5 - 3.7.
With `CC[C@H]1CN(C)[C@H]2Cc3c([nH]c4ccccc34)[C@H](c3cc4c5c([nH]c4cc3OC)C3(C(=O)OC)C[C@@H]4C[C@H](CC)[C@@H]3N(CC5)C4)C[C@@H]1C2C(=O)OC` (stereo partly drawn), the results for the IC50 in [1] and in [2] were 8.5 µM and over 10 µM, respectively. Besides, the Activity in experiment [3] is reported as 2.39%; in experiment [4] it was 21.9%; in [5], 75.7 - 77%; in experiment [6], 27.7%; in experiment [7], 28.5%; in experiment [8], 43.8 - 47%. Besides, the values for the Activity in experiment [10] and in experiment [11] were 31% and 40%, respectively. The “fold change (FC)” value is reported as 2.5 - 2.8 in experiment [9], 1.6 - 5.2 in [12] and 1.5 - 3.7 in [13].

Values taken from ChEMBL document CHEMBL4041486, “Vobasinyl-Iboga Alkaloids from Tabernaemontana elegans: Cell Cycle Arrest and Apoptosis-Inducing Activity in HCT116 Colon Cancer Cells” (J Nat Prod, 2016).
